Bioassay records as filed in PubChem.
V1aR counter – agonists of human V1a receptor, primary screen, counter-screen for OXTR agonist project, fluorescence, CHO-V1R cells; Fluo-8 calcium fluorescence, agonist mode; 0% DMSO, 100% 3 nM vasopressin; activation, % at 3 µM; 320,000 tested, 0.25% active;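 active means activation above the mean activation of all tested compounds plus 3 SD, per screening run, cut at about 20% in these data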;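 further: signal is peak over basal fluorescence ratio across a 100 second FLIPR read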
zfTRPN1 agonist – zebrafish TRPN1 channel agonists, primary screen, cell-based, HEK293, calcium fluorescence | HEK293 zebrafish TRPN1-YFP, Fluo-8 calcium fluorescence; 100% = response to 87 µM carbachol | activation, % at 3 µM | 220,000 tested, 0.18% active;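 active means activation above its plate's cutoff, the mean activation of test wells on that plate plus 3 SD, cut at about 19% in these data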;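 further: 0% = DMSO alone and 100% = 87 µM carbachol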
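Material – zebrafish TRPN1-YFP in HEK293 cells · Doses – 3 µM single point · Schedule – dye 1 h 37 °C plus 30 min RT · Signal – Fluo-8 calcium fluorescence, excitation 470-495 nm, emission 515-575 nm · Read-out – % activation versus carbachol response · Control set – carbachol high, DMSO low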
OXTR agonist – human OXTR agonists, primary screen, fluorescence, CHO-OTR cells, Fluo-8 calcium; Oxytocin receptor (Homo sapiens), P30559; Fluo-8 calcium fluorescence; normalized: DMSO 0%, oxytocin 100%; activation, % at 3 µM; 320,000 tested, 0.32% active;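 active means activation above the mean of all tested compounds plus 3 SD, cutoff set per screening run, cut at about 20% in these data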;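 further: peak over basal fluorescence ratio from a 100 s FLIPR kinetic read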
Target sequence (P30559 whole entry, looked up): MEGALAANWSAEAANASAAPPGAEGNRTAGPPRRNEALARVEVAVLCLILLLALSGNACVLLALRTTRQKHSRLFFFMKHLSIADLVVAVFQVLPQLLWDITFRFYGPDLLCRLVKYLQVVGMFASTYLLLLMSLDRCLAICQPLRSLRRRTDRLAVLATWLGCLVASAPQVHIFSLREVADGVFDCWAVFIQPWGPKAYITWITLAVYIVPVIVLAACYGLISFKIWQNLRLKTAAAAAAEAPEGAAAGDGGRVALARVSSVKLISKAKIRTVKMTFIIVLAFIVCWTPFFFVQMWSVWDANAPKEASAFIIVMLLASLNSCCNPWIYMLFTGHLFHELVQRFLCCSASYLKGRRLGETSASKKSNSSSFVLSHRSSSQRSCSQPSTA
OXTR potentiate – human OXTR potentiators, primary screen, fluorescence, CHO-OTR cells, Fluo-8 calcium; 320,000 tested, 0.061% active; activation, % at 3 µM; Fluo-8 calcium fluorescence, potentiator mode; 0% = oxytocin EC15, 100% = EC100;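 active means activation above that plate's cutoff, the mean activation of tested compounds plus 3 SD, cut at about 6.6% in these data, passing the limit was not always enough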;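 further: 100% uses oxytocin at 75 nM as the full agonist control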
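Assay system: CHO-OTR cells, human receptor / Also added: oxytocin at about EC15, sub-maximal agonist stimulus / Dosing: single dose, 3.0 µM nominal final compound concentration / Incubation: 6 min pre-incubation, 100 s read / Technique: Fluo-8 calcium dye fluorescence / Read-out: % activation vs EC15 and EC100 oxytocin / Benchmarks: EC15 oxytocin low, 75 nM oxytocin high / Replicates: singlicate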
TRPML3 agonist – human TRPML3 channel agonists, primary screen, cell-based, HEK293 TRPML3-YFP, Fluo-8 calcium fluorescence, 3 µM; Mucolipin-3 (Homo sapiens), Q8TDD5; 100% = the carbachol control signal; activation, % at 3 µM; 220,000 tested, 0.29% active; AID 1448, 2008;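 active means activation above its plate's cutoff, the mean activation of the plate's test wells plus 3 SD, cut at about 12% in these data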;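 further: 0% = DMSO only wells and 100% = carbachol wells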
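Material: HEK293 cells stably carrying human TRPML3-YFP; compound dosing: single dose, 3 µM final nominal compound, 0.3% DMSO final; incubation: 1-h 37 °C dye load, 5-s basal, 120-s post-compound reads; technique: Fluo-8 intracellular calcium fluorescence, excitation 470-495 nm, emission 515-575 nm; read-out basis: percent activation from peak-to-basal fluorescence ratio, scaled between DMSO and carbachol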
Numbers without * were called inactive; . = no result shown; + = active, no number. Most compounds without a hit are left out; they make up all but 0.55% or so of the library.

SMILES	V1aR counter	zfTRPN1 agonist	OXTR agonist	OXTR potentiate	TRPML3 agonist
CCOc1ccccc1NC(=O)NC(=O)N(C)S(=O)(=O)c1ccc(C)cc1	-0.5	0.4	1.8	-3.2	-0.2
COc1ccccc1CC(=O)Nc1ccc([N+](=O)[O-])cc1O	10.3	20.9*	14.9	-15.6	5.7
Cc1cccc(C)c1NC(=O)CSc1nnc(C2CCCCC2)o1	0.5	.	-0.3	-0.8	.
Cc1cnc(C(=O)OCC(=O)c2ccc(C)s2)cn1	-0.1	.	0.3	-6.3	.
CCC1=NN2C(=N)/C(=C/c3cc(C)n(Cc4ccccc4)c3C)C(=O)N=C2S1	69.4*	0.4	52.7*	-21.7	0.3
Cc1ccc(-n2c(N)c(C#N)c(-c3ccc(Cl)cc3)c(C#N)c2=O)cc1	23.8*	2.1	29.2*	-25.0	0.5
CCOC(=O)/C(=C/C=C1\Sc2cc(C)c(C)cc2N1CC)C(C)=O	.	31.1*	.	.	20.8*
Cc1cccc(C(=O)NNC(=S)NC(=O)c2cccs2)c1	63.1*	.	64.9*	-18.7	.
NC(=O)c1ccc[n+]([C@H]2O[C@@H](COP(=O)([O-])OP(=O)(O)OC[C@H]3O[C@@H](n4cnc5c(N)ncnc54)[C@H](O)[C@@H]3O)[C@H](O)[C@@H]2O)c1	69.3*	.	50.7*	-22.4	.
OC(c1cc(-c2ccc(C(F)(F)F)cc2)nc(C(F)(F)F)c1)C1CCCCN1 (configuration not stated)	26.2*	7.2	22.6*	-12.8	5.3
O=C(NC1CCOc2ccccc21)C1CCCC1 (configuration not stated)	0.3	.	1.0	-1.4	.
C[C@H]1COC(=O)[C@H](Cc2ccc(F)cc2)C/C=C\C[C@@H](CC(=O)NCCO)C(=O)N1	1.1	.	1.6	-2.8	.
CC1CN(C(=O)COC(=O)c2ccc(C#N)cc2)CC(C)O1 (configuration not stated)	1.0	.	0.2	-3.2	.
CCCn1c(SCC(=O)N(C)CC(=O)Nc2ccc(C)cc2)n[nH]c1=O	-0.7	.	0.7	-2.0	.
O=C(NC(=S)Nc1ccccc1)c1cncc(C#Cc2ccccc2)c1	3.5	1.0	1.3	-0.1	0.6
Cc1cc(C(=O)NCC(C)(C)N2CCOCC2)c(C)o1	-0.3	.	0.0	4.6	.
CC(Oc1ccc(Br)cc1)C(=O)Nc1ccc(S(=O)(=O)N(C)C2CCN(C)CC2)cc1 (configuration not stated)	47.4*	.	63.9*	-21.7	.
CCOc1ccccc1NC(=O)c1ccc(Cl)c(NC(=O)CC(c2ccccc2)c2ccccc2)c1	2.0	-0.2	1.2	-2.8	0.3
CC(C)Oc1ccc(C(=O)OCC(=O)N2CCCc3ccccc32)cc1	2.9	.	-0.8	-5.6	.
COc1ccc(N(C)C(=O)c2ccc3nc(-c4ccccc4)c(-c4ccccc4)nc3c2)cc1	0.4	0.6	-0.7	-13.5	0.4
N#C/C(=C/c1ccncc1)c1nc2ccccc2s1	55.2*	33.6*	26.8*	-6.1	19.3*
CC(C)(C(N)=O)N1CCN(c2ncc(C(F)(F)F)cc2Cl)CC1	9.3	2.3	5.2	-17.0	0.7
CCN(CC)c1ccc(/C=C/C(=O)c2ccc(Br)cc2)cc1	153.8*	55.8*	142.9*	-7.4	58.9*
CCC(=O)Nc1cccc(-c2ccc(N3CCCCC3)nn2)c1	0.3	.	-1.3	-1.2	.
CCOC(=O)N1CCN(C(=O)COc2ccc(Cl)c(C)c2)CC1	1.4	0.2	-0.4	-17.6	1.0
SMILES	V1aR counter	zfTRPN1 agonist	OXTR agonist	OXTR potentiate	TRPML3 agonist
O=C(Nc1nnc(-c2ccccc2Cl)o1)c1nc2ccccc2s1	58.5*	89.2*	50.4*	-9.7	95.1*
CCCCn1cnc2c(c(-c3ccccc3)c(-c3ccccc3)n2Cc2ccco2)c1=N	9.0	0.7	10.3	-12.8	-0.5
Cc1ccc(C2C(C(=O)c3cccs3)=C(O)C(=O)N2c2nnc(C)s2)cc1 (configuration not stated)	13.3	42.3*	8.4	0.3	22.0*
CC1=NN2C(=N)/C(=C\c3cc(C)n(-c4ccccc4)c3C)C(=O)N=C2S1	0.5	0.8	0.0	-11.4	0.5
CCN(CC)c1ccc(C2Nc3cccc4cccc(c34)N2)c(O)c1	0.5	0.0	32.0*	0.8	-0.6
CC(C)(C)n1nnnc1C(c1cccnc1)N(Cc1ccccc1)Cc1ccco1 (configuration not stated)	-1.8	-1.6	-1.6	-6.6	0.2
N#C/C(=C/c1ccc(N2CCCCC2)o1)C(=O)Nc1ccc2ccccc2c1	.	39.6*	.	.	21.7*
c1ccc(CNc2ncnc3c2cnn3Cc2ccccc2)cc1	20.6*	6.3	25.4*	-13.0	2.4
CC(C)n1cc(CN2CCCC(C(=O)Nc3cccc(-c4cc5ccccc5[nH]4)c3)C2)cn1 (configuration not stated)	25.9*	.	24.4*	-13.9	.
Cc1ccc(Cl)cc1NC(=O)CC(O)(C(F)(F)F)C(F)(F)F	7.8	19.9*	12.2	-12.1	13.1*
Cc1ccc(S(=O)(=O)NCC(=O)OCC(=O)NCc2ccco2)cc1	0.9	.	0.3	-1.4	.
CCN1/C(=C/C=C/c2oc3ccc(-c4ccccc4)cc3[n+]2CC)Oc2ccc(-c3ccccc3)cc21	761.3*	777.4*	662.0*	-9.7	326.0*
CCN(CC)c1ccc(/C=C(\C#N)c2nc(-c3cccs3)c(NC(C)=O)s2)cc1	.	21.6*	.	.	29.4*
CSC1=NSC2=NC(=O)/C(=C/c3coc4ccccc4c3=O)C(=N)N12	87.6*	36.2*	176.2*	-12.0	10.1
O=C(CN1C(=O)NC(c2ccccc2)(c2ccccc2)C1=O)NC1CCCCC1	0.4	.	-0.7	-3.3	.
CN(c1ccc(OCC(=O)OCC(=O)Nc2ccccc2)cc1)S(=O)(=O)c1cccs1	9.8	4.8	13.0	-7.1	3.5
CN(C)S(=O)(=O)Nc1ccccc1F	0.1	0.4	0.3	-5.8	0.2
CC(=O)c1sc2nsc(SCCN3CCCCC3)c2c1N	1.0	2.1	1.8	1.1	0.7
Nc1c(C(=O)c2ccccc2)sc2nsc(SCCN3CCCC3)c12	1.4	26.2*	2.5	-2.8	12.7*
CC(=O)OC1COC(OC2C(O)C(C)OC(OC3C(OC4CCC5(C)C(CCC6(C)C5CC=C5C7CC(C)(C)CCC7(C(=O)O)CCC56C)C4(C)CO)OCC(O)C3O)C2O)C(O)C1OC(C)=O (configuration not stated)	115.5*	122.8*	91.8*	-10.9	95.3*
Cc1ccc(NS(=O)(=O)c2ccc(C(=O)OCC(=O)Nc3cc(C)on3)cc2)cc1	.	22.5*	.	.	11.1
C#CCOCCOCCOCCNc1nc(N2CCN(C(=O)CCCCCCCCCCNC(=O)[C@H]([C@@H](C)CC)n3cc(CCCCCN)nn3)CC2)nc(N2CCN(C(=O)CCCCCCCCCCNC(=O)[C@@H]([C@H](C)O)n3cc(C)nn3)CC2)n1	58.3*	.	37.1*	-12.9	.
CC(C)(C)C(=O)NC(=S)NNC(=O)c1ccc(-c2ccccc2)cc1	117.2*	197.4*	108.2*	-11.1	116.7*
